Source: PubChem
Fh CTSL1 inh = counter-screen for PFM18AAP inhibitors: inhibitors of F. hepatica cathepsin L1; inhibition, % at 5.96 µM; 300,000 tested, 0.49% active; AID 1906; recombinant F. hepatica cathepsin L1, Z-Leu-Arg-MCA fluorescence;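 active means inhibition above the mean of all tested compounds plus 3 SD, set per screening campaign, cut at about 17% in these data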;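 further: 0% = plate median of test compound wells and 100% = 1 µM Z-Phe-Ala-diazomethylketone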
GC-B act = GC-B (human) receptor activation | P20594 | HEK293-GC-B cells, CNP EC30, cGMP TR-FRET; 0% at EC30 CNP, 100% saturating CNP | activation, % at 10 µM | 370,000 tested, 0.11% active | AID 1920062;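 active means activation at 10 µM reaching about 35% in either raw or pattern-adjusted values, limit read from the data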
GC-A act = GC-A (human) enzyme activation; 370,000 tested, 0.14% active; P16066; activation, % at 10 µM; HEK293 GC-A cells, cGMP TR-FRET, EC30 ANP; 0% at EC30 ANP, 100% saturating ANP; in the data active means activation above about 40%
ASAP1 GAP inh = blocks human ASAP1-stimulated Arf1 GTP hydrolysis | Q9ULH1 | GDP FP detection | inhibition, % at 16.5 µM | 360,000 tested, 0.19% active | AID 624377; in the data active means inhibition above about 25%;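 further: 0% = vehicle with enzyme and substrate and 100% = no enzyme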
Target sequence (Q9ULH1 325-724 limits assumed): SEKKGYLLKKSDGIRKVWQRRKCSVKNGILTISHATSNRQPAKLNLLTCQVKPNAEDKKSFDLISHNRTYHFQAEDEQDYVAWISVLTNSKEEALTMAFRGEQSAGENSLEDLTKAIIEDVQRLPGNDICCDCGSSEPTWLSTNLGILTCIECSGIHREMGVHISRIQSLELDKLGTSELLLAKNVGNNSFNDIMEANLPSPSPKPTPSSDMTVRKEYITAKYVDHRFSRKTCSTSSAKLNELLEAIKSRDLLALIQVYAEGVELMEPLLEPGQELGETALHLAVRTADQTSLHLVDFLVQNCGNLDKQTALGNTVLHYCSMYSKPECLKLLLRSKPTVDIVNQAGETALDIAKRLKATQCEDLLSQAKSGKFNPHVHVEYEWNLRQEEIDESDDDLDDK
ARFGAP1 inh = inhibits rat ARF GTPase activating protein 1; AID 651572; Arfgap1-stimulated ARF1 GTP hydrolysis, GDP FP detection; 360,000 tested, 0.26% active; inhibition, % at 16.5 µM;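 active means inhibition above a per-plate limit, mean inhibition of low control wells plus 3 SD, cut at about 25% in these data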;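 further: 0% = DMSO wells with enzyme and 100% = wells lacking Arfgap1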
Target sequence (Q62848 1-136 limits assumed): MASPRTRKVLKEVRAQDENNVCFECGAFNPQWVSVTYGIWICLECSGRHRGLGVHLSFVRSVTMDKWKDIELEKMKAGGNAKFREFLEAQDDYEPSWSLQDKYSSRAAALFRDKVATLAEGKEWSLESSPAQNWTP
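material = rat Arfgap1 catalytic domain, aa 1-136 | also added = human ARF1(Δ1-17)-GTP substrate | compound dosing = one concentration, 16.5 µM, DMSO 1.26% | times = GTP hydrolysis reaction 2 h at 25 °C | measured by = FP, GDP Alexa 633 tracer displaced from anti-GDP antibody, 620/688 nm | evaluation = percent inhibition of Arfgap1-stimulated GTP hydrolysis | replication = single well per compound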
core dimer inh = HCV core protein dimerization inhibition | 300,000 tested, 0.33% active | TR-FRET GST/Flag-core106 dimerization, 1536-well | inhibition, % at 5 µM | AID 1899;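 active means inhibition above the mean of all tested compounds plus 3 SD, set per screening campaign, cut at about 45% in these data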
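Test system: GST/Flag-tagged HCV core106 proteins; Medium: KF-containing HEPES buffer, pH 7.45, DTT, CHAPS, BSA; Times: compound-protein-antibody incubation 4 h at 22.5 °C; Detection: TR-FRET 671 and 617 nm emission; Benchmarks: wells lacking GST-core106 and wells with excess unlabelled core106.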
An asterisk follows results filed as active; . = no result given. In the library only some 1.2% were active in any assay of this set; here they are far more common.

SMILES	Fh CTSL1 inh	GC-B act	GC-A act	ASAP1 GAP inh	ARFGAP1 inh	core dimer inh
COc1ccc(-c2ccc(/C=C(\NC(=O)c3ccccc3)C(=O)N3CCOCC3)o2)cc1	78*	3	0	13	-2	2
Cc1c(NS(=O)(=O)c2cccc(C(=O)OCC(=O)c3ccc(Cl)cc3)c2)c(=O)n(-c2ccccc2)n1C	.	-2	61*	0	4	.
O=C(Nc1ccccc1)c1ccc2nc(-c3ccco3)c(-c3ccco3)nc2c1	4	-12	-9	-5	-10	75*
CC(=O)OC1c2ccccc2C(=O)N1c1ccccc1C (stereo not given)	-4	4	0	-3	5	4
COc1ccccc1C(=O)O/N=C1/CCCc2c1ccc(OC)c2[N+](=O)[O-]	-2	.	.	-15	-10	7
COc1cc2c(cc1OC)CN(CCC(=O)c1ccc(Br)cc1)CC2	4	-11	42*	-1	4	3
COCc1c(C(=O)OCc2nc(N)nc(Nc3ccccc3C)n2)oc2ccccc12	17*	-1	-3	5	0	-7
Cc1ccc(/C=C/C(=O)NC2CCCCCCC2)o1	74*	7	8	5	3	1
CCOc1ccc(NS(=O)(=O)c2ccc(C(=O)NCC3(N4CCCCC4)CCCCC3)cc2)cc1	11	7	-3	-7	13	1
CC1=NN(C(C#N)c2ccccc2)C(c2ccccc2)C1 (stereo not given)	18*	-4	3	4	9	3
COC(CN(C(=O)CCl)C(C(=O)NC1CCCCC1)c1ccc(C)cc1)OC (stereo not given)	78*	2	2	-2	9	0
CCOc1cc(N2CCOCC2)c(OCC)cc1NC(=O)COC(=O)COc1cc(C)cc(C)c1	-3	-5	-3	1	12	-5
O=C1CC(c2ccccc2)c2cc(O)ccc2O1 (stereo not given)	2	.	.	4	-3	-5
COc1cc(C(=O)Nc2sc3c(c2C(=O)NCc2ccco2)CCCC3)cc(OC)c1OC	2	41*	29	-7	2	16
Cc1cc(C)n(C(=O)/C(C#N)=N/Nc2cc(Cl)cc(Cl)c2)n1	20*	.	.	.	.	2
CC1(C)CC(=O)C2=C(C1)OC1=C(C(=O)CC(C)(C)C1)C2c1ccc(O)c([N+](=O)[O-])c1	18*	3	-4	1	4	6
Cn1c(=O)c(C(=O)COc2ccc(F)cc2Cl)c(N)n(Cc2ccccc2)c1=O	31*	-2	6	1	1	8
CCCCCn1c(NC2CCCCC2)nc2c1c(=O)[nH]c(=O)n2C	2	17	48*	-4	-3	7
Nc1ccccc1-c1nc2ccccc2[nH]c1=O	.	4	-3	3	2	.
Cc1nnc(NC(=O)c2ccc(-c3cccc(C(F)(F)F)c3)o2)s1	-1	-6	-2	4	6	-5
COc1cccc(/C=N/NC(=O)c2nc(-c3ccccc3)cc(-c3ccccc3)n2)c1	-2	8	-1	5	2	50*
O=C(NCCN1CCOCC1)c1ccc2c(c1)N(Cc1ccccc1F)C(=O)CS2	27*	6	2	-3	-3	0
COC(=O)C1=CN(C2CCCCC2)C=C(C(=O)OC)C1c1ccc2c(c1)OCO2	0	-8	-7	-10	9	19
CC(/C=C/c1ccccc1)=N\NC(=S)NC(C)C	5	-5	2	2	-1	10
Cc1noc(C)c1COc1ccc(C(=O)O)cc1	1	-2	1	-20	8	-3
SMILES	Fh CTSL1 inh	GC-B act	GC-A act	ASAP1 GAP inh	ARFGAP1 inh	core dimer inh
COc1ccc2nc(N3C(=O)C(O)=C(C(=O)c4ccco4)C3c3ccc(OC)c(OC)c3)sc2c1 (stereo not given)	.	3	0	-3	-2	.
Cc1ccc(NCc2nnc(SCC(=O)c3ccccc3)n2Cc2ccco2)c(C)c1	2	-1	-15	-12	-6	64*
O=C(c1cc2ccccn2n1)N1CCN(c2cccc(C(F)(F)F)c2)CC1	-1	2	5	-8	-5	1
CC(C)C[C@H](N)c1nnc(SCC(=O)Nc2ccc(Br)cc2)o1	91*	0	1	8	6	-1
O=C1C2CCCCN2C(=O)N1CCN1CCN(c2ccc([N+](=O)[O-])cc2)CC1 (stereo not given)	5	-5	-2	-4	15	2
Cc1[nH]nc(-c2ccc(O)cc2O)c1-c1ccc(Cl)cc1	6	-8	70*	19	23	1
COc1ccc(C2NC(=O)c3sc4nc(C)c(C(C)=O)c(-c5ccc(Cl)cc5)c4c3N2)cc1 (stereo not given)	7	31	46*	-1	7	14
CCOC(=O)/C(=C\c1ccc(N2CCC(c3ccccc3)=N2)cc1)C(C)=O	.	0	7	-6	-1	.
Cc1ccc(S(=O)(=O)Nc2cccc(Oc3cnccn3)c2)cc1	-3	-8	-2	15	-3	-2
COc1ccc(OC(C)C(=O)N2CC(C)OC(C)C2)cc1 (stereo not given)	4	0	0	5	-4	6
O=C(Nc1ccc2oc(-c3ccccc3)nc2c1)c1ccc2c(c1)OCCO2	2	-1	7	-1	-3	0
CN(C)c1nc(C#N)nc(N2CCOCC2)n1	53*	-1	11	-2	2	1
O=C1C(Cl)=C(NCc2cccnc2)C(=O)c2ccccc21	27*	-2	7	12	5	-18
CCOC(=O)c1c(C)oc(=O)c(CC)c1O	.	1	4	4	-2	.
O=C(Nc1nnc(SCC(=O)N2CCOCC2)s1)C1CC(=O)N(c2ccc(F)cc2)C1 (stereo not given)	0	0	-4	-2	7	53*
O=C(c1ccc(Cl)c(S(=O)(=O)N2CCCC2)c1)N1CCN(c2ccccc2)CC1	35*	0	-1	7	9	-2
N/C(=N\OS(=O)(=O)c1ccccc1)c1ccncc1	33*	2	0	0	0	-2
COc1ccc(OCc2nnc(SCC(=O)NC3CC4CCC3C4)o2)cc1 (stereo not given)	-8	1	6	-15	-1	-3
O=C(COC(=O)C1CCN(c2ccc(C(F)(F)F)cn2)CC1)c1ccc(F)cc1	18*	-3	-5	3	-7	-3
CC(=O)O[C@H]1CC(C)(C)C(=C=C/C(C)=C/C=C/C(C)=C/C=C/C=C(C)/C=C/C=C(\C)C(=O)C[C@@]23O[C@]2(C)C[C@@H](O)CC3(C)C)[C@](C)(O)C1	34*	.	.	.	.	14
